From ChEMBL document CHEMBL1833940, “Discovery of 3-(2,6-dichloro-3,5-dimethoxy-phenyl)-1-{6-[4-(4-ethyl-piperazin-1-yl)-phenylamino]-pyrimidin-4-yl}-1-methyl-urea (NVP-BGJ398), a potent and selective inhibitor of the fibroblast growth factor receptor family of receptor tyrosine kinase” (J Med Chem, 2011)

Tests used:
[1] = biological target: Tyrosine-protein kinase Lck (Homo sapiens, UniProt P06239); assay: Inhibition of recombinant LCK kinase
Method in brief: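 Purified recombinant kinases under optimized conditions, with peptide substrates and ATP at each kinase's Km. Phosphorylation was read out by microfluidic mobility shift, and IC50 values were obtained.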

[2] = biological target: Serine/threonine-protein kinase WNK1 (Homo sapiens, UniProt Q9H4A3); assay: Inhibition of recombinant WNK1
Method in brief: (§1)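 Purified recombinant kinases under optimized conditions with peptide substrates. ATP was set at each kinase's Km. Phosphorylation was read by microfluidic mobility-shift separation of substrate and product; IC50 determined.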

[3] = system: Rattus norvegicus; assay: Dose normalized AUC in Wistar rat at 5 mg/kg, iv by LC-MS/MS analysis; assay type: ADME, organism-based; set-up: dose 5 mg/kg, route intravenous; settings: in vivo
Method in brief: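 Female Wistar rats received either an iv femoral-vein dose of 5 mg/kg in NMP/PEG200 (1:9) or an oral dose of monophosphate salt at 10 mg/kg (free base) in acetate buffer pH 4.6/PEG300. Plasma was sampled by sublingual bleeding at 0.083–24 h (n = 4 staggered, or n = 3–4 serial). Plasma levels were measured by LC-MS/MS (LOQ 10 ng/mL).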

[4] = biological target: Phosphatidylinositol 4-kinase beta (Homo sapiens, UniProt Q9UBF8); assay: Inhibition of PI4Kbeta by luminescent kinase assay
[5] = system: VM-CUB-1; assay: Antiproliferative activity against human VMCUB1 cells after 72 hrs; assay type: functional, cell-based; settings: VM-CUB-1, 72 h
Method in brief: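 Bladder cancer lines from ATCC or DSMZ were seeded in 96-well plates (RT4, RT112 at 8500 cells/well; others at 5000 cells/well) in growth medium. Compound dilutions or DMSO were added 24 h later and incubated 72 h. Cells were fixed with glutaraldehyde, stained with 0.05% methylene blue and eluted with 3% HCl, then OD650 nm was read.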

[6] = biological target: Insulin-like growth factor 1 receptor (Homo sapiens, UniProt P08069); assay: Inhibition of recombinant IGF1R; method in brief: as §1
Insulin-like growth factor 1 receptor, sequence (P08069 31-736 limits assumed): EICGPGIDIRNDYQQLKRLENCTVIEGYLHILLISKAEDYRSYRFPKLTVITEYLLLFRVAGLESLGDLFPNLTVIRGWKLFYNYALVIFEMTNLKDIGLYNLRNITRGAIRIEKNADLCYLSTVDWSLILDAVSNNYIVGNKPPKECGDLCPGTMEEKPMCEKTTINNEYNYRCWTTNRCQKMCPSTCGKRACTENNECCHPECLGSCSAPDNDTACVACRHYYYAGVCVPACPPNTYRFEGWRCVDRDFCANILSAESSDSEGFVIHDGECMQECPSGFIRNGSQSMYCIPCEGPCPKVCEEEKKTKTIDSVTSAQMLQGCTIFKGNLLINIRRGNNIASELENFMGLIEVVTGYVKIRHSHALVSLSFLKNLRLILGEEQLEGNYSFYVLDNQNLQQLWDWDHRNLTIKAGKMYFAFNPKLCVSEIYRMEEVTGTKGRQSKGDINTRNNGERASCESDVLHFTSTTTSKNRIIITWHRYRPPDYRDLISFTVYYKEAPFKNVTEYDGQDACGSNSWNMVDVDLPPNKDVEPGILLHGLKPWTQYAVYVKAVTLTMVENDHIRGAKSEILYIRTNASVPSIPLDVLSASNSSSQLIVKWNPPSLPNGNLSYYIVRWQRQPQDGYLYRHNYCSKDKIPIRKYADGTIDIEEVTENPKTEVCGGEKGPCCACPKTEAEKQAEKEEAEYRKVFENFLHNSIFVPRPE
Insulin-like growth factor 1 receptor, sequence (P08069 741-1367 limits assumed): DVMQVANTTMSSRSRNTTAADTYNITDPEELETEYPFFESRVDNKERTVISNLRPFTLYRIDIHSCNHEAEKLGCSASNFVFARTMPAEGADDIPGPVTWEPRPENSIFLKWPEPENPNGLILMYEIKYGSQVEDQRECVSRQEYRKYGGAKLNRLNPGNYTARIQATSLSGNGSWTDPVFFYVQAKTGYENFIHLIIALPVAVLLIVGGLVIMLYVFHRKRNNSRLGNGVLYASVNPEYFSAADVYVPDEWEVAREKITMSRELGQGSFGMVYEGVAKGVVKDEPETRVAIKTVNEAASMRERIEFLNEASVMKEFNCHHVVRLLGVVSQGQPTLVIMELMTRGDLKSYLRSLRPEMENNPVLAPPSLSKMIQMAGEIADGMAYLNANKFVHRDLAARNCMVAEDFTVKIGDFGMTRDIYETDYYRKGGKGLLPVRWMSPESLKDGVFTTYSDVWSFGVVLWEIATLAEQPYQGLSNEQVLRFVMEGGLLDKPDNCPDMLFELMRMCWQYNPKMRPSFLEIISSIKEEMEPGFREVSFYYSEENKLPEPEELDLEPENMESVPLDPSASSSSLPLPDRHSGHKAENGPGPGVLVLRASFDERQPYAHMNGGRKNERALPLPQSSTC

Tyrosine-protein kinase Lck, sequence (P06239 whole entry): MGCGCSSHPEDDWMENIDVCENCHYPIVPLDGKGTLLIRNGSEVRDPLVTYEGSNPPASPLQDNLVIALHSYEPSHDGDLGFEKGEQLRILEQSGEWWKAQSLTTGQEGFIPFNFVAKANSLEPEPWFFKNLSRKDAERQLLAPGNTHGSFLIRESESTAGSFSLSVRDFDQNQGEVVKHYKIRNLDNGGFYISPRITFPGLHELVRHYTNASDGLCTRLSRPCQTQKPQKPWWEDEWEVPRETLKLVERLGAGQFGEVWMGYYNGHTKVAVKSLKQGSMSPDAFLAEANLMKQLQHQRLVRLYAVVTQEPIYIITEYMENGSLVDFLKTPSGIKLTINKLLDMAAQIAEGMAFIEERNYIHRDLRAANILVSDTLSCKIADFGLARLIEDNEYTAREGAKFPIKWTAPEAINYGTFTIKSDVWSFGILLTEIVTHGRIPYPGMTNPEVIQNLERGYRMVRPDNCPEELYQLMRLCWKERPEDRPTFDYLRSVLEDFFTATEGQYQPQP
Serine/threonine-protein kinase WNK1, sequence (Q9H4A3 whole entry): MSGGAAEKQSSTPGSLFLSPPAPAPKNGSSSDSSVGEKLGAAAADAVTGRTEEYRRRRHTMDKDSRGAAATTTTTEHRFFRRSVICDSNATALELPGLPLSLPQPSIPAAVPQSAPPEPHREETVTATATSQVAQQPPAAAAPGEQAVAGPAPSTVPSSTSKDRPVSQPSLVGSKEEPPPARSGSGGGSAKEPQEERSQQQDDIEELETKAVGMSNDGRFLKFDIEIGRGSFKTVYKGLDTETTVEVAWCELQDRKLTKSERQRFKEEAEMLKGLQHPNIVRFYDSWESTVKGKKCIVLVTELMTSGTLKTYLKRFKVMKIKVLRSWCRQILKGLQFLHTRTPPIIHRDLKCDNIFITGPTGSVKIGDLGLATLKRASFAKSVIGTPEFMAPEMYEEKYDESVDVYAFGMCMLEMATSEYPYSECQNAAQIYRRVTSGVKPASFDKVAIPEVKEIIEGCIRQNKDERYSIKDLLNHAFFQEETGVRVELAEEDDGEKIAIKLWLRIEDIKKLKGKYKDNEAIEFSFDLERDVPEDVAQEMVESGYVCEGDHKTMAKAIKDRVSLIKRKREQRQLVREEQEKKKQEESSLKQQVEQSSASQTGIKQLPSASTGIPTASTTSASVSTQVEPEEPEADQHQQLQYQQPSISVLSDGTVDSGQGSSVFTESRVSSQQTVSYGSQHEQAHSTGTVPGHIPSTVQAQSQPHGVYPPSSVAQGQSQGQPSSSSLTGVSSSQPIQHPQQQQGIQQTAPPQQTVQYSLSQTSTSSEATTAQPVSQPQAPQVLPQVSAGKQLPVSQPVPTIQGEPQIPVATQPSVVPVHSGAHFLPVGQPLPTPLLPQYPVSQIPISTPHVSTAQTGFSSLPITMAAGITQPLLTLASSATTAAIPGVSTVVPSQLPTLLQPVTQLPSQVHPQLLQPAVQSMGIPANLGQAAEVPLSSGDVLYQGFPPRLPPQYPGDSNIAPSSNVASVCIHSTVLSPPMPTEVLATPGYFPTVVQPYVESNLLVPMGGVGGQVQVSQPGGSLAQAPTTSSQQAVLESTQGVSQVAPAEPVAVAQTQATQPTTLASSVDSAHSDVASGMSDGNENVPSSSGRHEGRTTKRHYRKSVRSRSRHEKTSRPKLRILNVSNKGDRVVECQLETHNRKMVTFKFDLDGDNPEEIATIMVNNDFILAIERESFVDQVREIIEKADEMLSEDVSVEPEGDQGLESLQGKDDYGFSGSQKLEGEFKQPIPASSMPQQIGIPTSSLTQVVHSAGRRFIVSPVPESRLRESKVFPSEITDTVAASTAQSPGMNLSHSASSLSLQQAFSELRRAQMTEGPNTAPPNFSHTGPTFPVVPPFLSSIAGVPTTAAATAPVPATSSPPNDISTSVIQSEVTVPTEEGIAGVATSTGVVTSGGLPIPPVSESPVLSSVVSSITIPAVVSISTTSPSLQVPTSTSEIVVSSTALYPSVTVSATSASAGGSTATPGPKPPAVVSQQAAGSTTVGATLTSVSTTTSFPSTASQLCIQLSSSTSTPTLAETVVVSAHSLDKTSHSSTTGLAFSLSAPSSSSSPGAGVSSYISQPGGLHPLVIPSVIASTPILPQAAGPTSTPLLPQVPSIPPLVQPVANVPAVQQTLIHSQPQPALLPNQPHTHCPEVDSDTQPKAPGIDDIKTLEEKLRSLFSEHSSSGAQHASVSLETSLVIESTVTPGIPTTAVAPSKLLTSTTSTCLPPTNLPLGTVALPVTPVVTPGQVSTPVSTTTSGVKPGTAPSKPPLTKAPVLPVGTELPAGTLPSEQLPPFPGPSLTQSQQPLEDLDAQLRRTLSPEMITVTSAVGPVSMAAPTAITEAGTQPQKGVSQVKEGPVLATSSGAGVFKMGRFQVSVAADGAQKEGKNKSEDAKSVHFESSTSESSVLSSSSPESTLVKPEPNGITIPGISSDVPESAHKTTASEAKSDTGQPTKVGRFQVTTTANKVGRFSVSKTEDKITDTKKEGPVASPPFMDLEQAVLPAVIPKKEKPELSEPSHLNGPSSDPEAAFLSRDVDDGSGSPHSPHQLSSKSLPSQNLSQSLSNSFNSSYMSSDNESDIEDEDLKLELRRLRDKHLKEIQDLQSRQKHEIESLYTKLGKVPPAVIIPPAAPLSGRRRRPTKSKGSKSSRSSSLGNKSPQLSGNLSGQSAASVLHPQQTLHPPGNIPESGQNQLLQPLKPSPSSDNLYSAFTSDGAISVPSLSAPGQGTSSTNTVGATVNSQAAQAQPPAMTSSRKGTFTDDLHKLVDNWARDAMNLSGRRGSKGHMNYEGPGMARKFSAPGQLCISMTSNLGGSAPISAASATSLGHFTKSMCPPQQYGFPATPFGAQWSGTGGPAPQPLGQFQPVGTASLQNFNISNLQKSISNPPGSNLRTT
Phosphatidylinositol 4-kinase beta, sequence (Q9UBF8 whole entry): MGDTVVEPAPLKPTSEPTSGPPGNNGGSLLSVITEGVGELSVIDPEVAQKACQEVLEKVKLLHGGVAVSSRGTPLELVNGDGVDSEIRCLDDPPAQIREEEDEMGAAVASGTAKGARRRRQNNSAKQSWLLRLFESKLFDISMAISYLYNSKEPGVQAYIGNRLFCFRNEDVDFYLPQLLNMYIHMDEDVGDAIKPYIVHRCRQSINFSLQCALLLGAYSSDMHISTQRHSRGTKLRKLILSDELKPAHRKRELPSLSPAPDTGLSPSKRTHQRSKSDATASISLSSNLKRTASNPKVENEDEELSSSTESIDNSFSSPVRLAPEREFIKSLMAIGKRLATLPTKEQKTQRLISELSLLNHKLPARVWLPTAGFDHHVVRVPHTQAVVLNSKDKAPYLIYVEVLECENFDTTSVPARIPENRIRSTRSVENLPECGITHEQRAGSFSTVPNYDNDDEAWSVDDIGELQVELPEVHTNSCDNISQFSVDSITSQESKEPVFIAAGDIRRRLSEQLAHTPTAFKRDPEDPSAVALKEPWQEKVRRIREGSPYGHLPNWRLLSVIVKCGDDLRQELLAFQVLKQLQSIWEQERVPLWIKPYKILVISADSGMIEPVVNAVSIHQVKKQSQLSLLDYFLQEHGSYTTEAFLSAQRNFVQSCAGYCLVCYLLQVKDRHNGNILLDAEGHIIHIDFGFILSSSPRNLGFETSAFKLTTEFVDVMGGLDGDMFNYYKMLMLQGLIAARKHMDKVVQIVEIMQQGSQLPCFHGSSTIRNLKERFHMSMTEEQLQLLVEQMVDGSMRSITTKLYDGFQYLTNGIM

IC50 [1]: 2.5 µM
IC50 [2]: > 10 µM
AUC/dose [3]: 0.49 µM·h
IC50 [4]: > 9 µM
IC50 [6]: > 10 µM
SMILES: CCN1CCN(c2ccc(Nc3cc(N(C)C(=O)Nc4c(Cl)c(OC)cc(OC)c4Cl)ncn3)cc2)CC1.O=P(O)(O)O [INFIGRATINIB PHOSPHATE]
IC50 [5]: > 3 µM
